Test results taken from ChEMBL document CHEMBL1154044, “5-Nitro-2-furyl derivative actives against Trypanosoma cruzi: preliminary in vivo studies” (Eur J Med Chem, 2009).

Assays:
Mus musculus [1] = assay: Toxicity in CD1 mouse heart at 450 mg/kg, po after 3 days by histological study; assay type: organism-based; design: dose 450 mg/kg, route oral; details: in vivo, 72 h
In short: (§1)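 Healthy female CD1 mice (20–22 g), 5–7 per group, given a single oral (intragastric) or i.p. dose in saline:Tween 80 (4:1) vehicle. Sacrificed on day 3 after ether anaesthesia. Organs fixed in 10% aqueous formalin for histology. Scored against untreated animals from no change to +++ (many changes).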

Mus musculus [2] = assay: Toxicity in CD1 mouse heart at 300 mg/kg, ip after 3 days by histological study; assay type: organism-based; design: dose 300 mg/kg, route intraperitoneal; details: in vivo, 72 h; in short: as §1
Mus musculus [3] = assay: Toxicity in CD1 mouse lung at 450 mg/kg, po after 3 days by histological study; assay type: organism-based; design: dose 450 mg/kg, route oral; details: in vivo, 72 h; in short: as §1
Mus musculus [4] = assay: Toxicity in CD1 mouse lung at 300 mg/kg, ip after 3 days by histological study; assay type: organism-based; design: dose 300 mg/kg, route intraperitoneal; details: in vivo, 72 h; in short: as §1
Mus musculus [5] = assay: Toxicity in CD1 mouse brain at 450 mg/kg, po after 3 days by histological study; assay type: organism-based; design: dose 450 mg/kg, route oral; details: in vivo, 72 h; in short: as §1
Mus musculus [6] = assay: Toxicity in CD1 mouse brain at 300 mg/kg, ip after 3 days by histological study; assay type: organism-based; design: dose 300 mg/kg, route intraperitoneal; details: in vivo, 72 h; in short: as §1
Trypanosoma cruzi = assay: Growth inhibition of Trypanosoma cruzi Tulahuen 2 epimastigote at 5 uM after 5 days; assay type: functional; design: Activity: scale not given: the % may be the effect or the level left; details: for inhibition of growth at 5 µM: Trypanosoma cruzi, Tulahuen 2, 120 h, read-out: GI
Mus musculus [7] = assay: Toxicity in CD1 mouse assessed as decrease in weight respect to day zero at 450 mg/kg, po after 3 days; assay type: organism-based; design: dose 450 mg/kg, route oral; scale not given: the % may be the effect or the level left; details: in vivo, 72 h
In short: (§2)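 Healthy 2-month-old female CD1 mice (20–22 g, 5–7 per group) received one dose. Oral doses of 450 or 300 mg/kg were given by intragastric syringe; i.p. doses of 300 or 150 mg/kg by injection. Drugs were suspended in saline:Tween 80 (4:1), and a vehicle-only control was included. Mice were weighed and observed daily for 3 days. Weight change is expressed as percent relative to day zero.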

Mus musculus [8] = assay: Toxicity in CD1 mouse assessed as survival at 450 mg/kg, po after 3 days; assay type: organism-based; design: dose 450 mg/kg, route oral; details: in vivo, 72 h
In short: (§3)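 Healthy 2-month-old female CD1 mice (20–22 g), groups of 5–7, given one oral dose by intragastric syringe or one i.p. injection. Compound suspended in saline:Tween 80 (4:1) with sonication just before dosing; vehicle-treated controls included. Weighed and observed daily over 3 days for skin, physical aspect, activity and faeces; survival recorded at day 3.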

Mus musculus [9] = assay: Toxicity in CD1 mouse assessed as increase in weight respect to day zero at 300 mg/kg, ip after 3 days; assay type: organism-based; design: dose 300 mg/kg, route intraperitoneal; details: in vivo, 72 h; in short: as §2
Mus musculus [10] = assay: Toxicity in CD1 mouse assessed as survival at 300 mg/kg, ip after 3 days; assay type: organism-based; design: dose 300 mg/kg, route intraperitoneal; details: in vivo, 72 h; in short: as §3
Mus musculus [11] = assay: Toxicity in CD1 mouse assessed as leukocyte level at 450 mg/kg, po after 3 days; assay type: organism-based; design: dose 450 mg/kg, route oral; details: in vivo, 72 h
In short: (§4)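 Healthy female CD1 mice (5–7 per group) received a single oral dose of 450 mg/kg or an i.p. dose of 300 mg/kg, with vehicle controls. On day 3 they were sacrificed under ether anaesthesia. Blood was drawn from the subclavian artery and kept at 0 °C in EDTA or heparin. Leukocytes, haemoglobin, haematocrit, GPT and GOT were measured within 24 h and compared with normal ranges.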

Mus musculus [12] = assay: Toxicity in CD1 mouse assessed as leukocyte level at 300 mg/kg, ip after 3 days; assay type: organism-based; design: dose 300 mg/kg, route intraperitoneal; details: in vivo, 72 h; in short: as §4
Mus musculus [13] = assay: Toxicity in CD1 mouse assessed as haemoglobin level at 450 mg/kg, po after 3 days; assay type: organism-based; design: dose 450 mg/kg, route oral; details: in vivo, 72 h; in short: as §4
Mus musculus [14] = assay: Toxicity in CD1 mouse assessed as haemoglobin level at 300 mg/kg, ip after 3 days; assay type: organism-based; design: dose 300 mg/kg, route intraperitoneal; details: in vivo, 72 h; in short: as §4
Mus musculus [15] = assay: Toxicity in CD1 mouse assessed as hematocrite level at 300 mg/kg, ip after 3 days; assay type: organism-based; design: dose 300 mg/kg, route intraperitoneal; details: in vivo, 72 h; in short: as §4
Mus musculus [16] = assay: Toxicity in CD1 mouse assessed as glutamic-pyruvate transaminase level at 450 mg/kg, po after 3 days; assay type: organism-based; design: dose 450 mg/kg, route oral; details: in vivo, 72 h; in short: as §4
Mus musculus [17] = assay: Toxicity in CD1 mouse assessed as glutamic-pyruvate transaminase level at 300 mg/kg, ip after 3 days; assay type: organism-based; design: dose 300 mg/kg, route intraperitoneal; details: in vivo, 72 h; in short: as §4
Mus musculus [18] = assay: Toxicity in CD1 mouse assessed as glutamic-oxalacetate transaminase level at 450 mg/kg, po after 3 days; assay type: organism-based; design: dose 450 mg/kg, route oral; details: in vivo, 72 h; in short: as §4
Mus musculus [19] = assay: Toxicity in CD1 mouse liver at 300 mg/kg, ip after 3 days by histological study; assay type: organism-based; design: dose 300 mg/kg, route intraperitoneal; details: in vivo, 72 h; in short: as §1
Mus musculus [20] = assay: Toxicity in CD1 mouse assessed as glutamic-oxalacetate transaminase level at 300 mg/kg, ip after 3 days; assay type: organism-based; design: dose 300 mg/kg, route intraperitoneal; details: in vivo, 72 h; in short: as §4
Mus musculus [21] = assay: Toxicity in CD1 mouse liver at 450 mg/kg, po after 3 days by histological study; assay type: organism-based; design: dose 450 mg/kg, route oral; details: in vivo, 72 h; in short: as §1
Mus musculus [22] = assay: Toxicity in CD1 mouse intestine at 450 mg/kg, po after 3 days by histological study; assay type: organism-based; design: dose 450 mg/kg, route oral; details: in vivo, 72 h; in short: as §1
Mus musculus [23] = assay: Toxicity in CD1 mouse intestine at 300 mg/kg, ip after 3 days by histological study; assay type: organism-based; design: dose 300 mg/kg, route intraperitoneal; details: in vivo, 72 h; in short: as §1
Mus musculus [24] = assay: Toxicity in CD1 mouse kidney at 450 mg/kg, po after 3 days by histological study; assay type: organism-based; design: dose 450 mg/kg, route oral; details: in vivo, 72 h; in short: as §1
Mus musculus [25] = assay: Toxicity in CD1 mouse kidney at 300 mg/kg, ip after 3 days by histological study; assay type: organism-based; design: dose 300 mg/kg, route intraperitoneal; details: in vivo, 72 h; in short: as §1
Mus musculus [26] = assay: Toxicity in CD1 mouse assessed as hematocrite level at 450 mg/kg, po after 3 days; assay type: organism-based; design: dose 450 mg/kg, route oral; details: in vivo, 72 h; in short: as §4
Mus musculus [27] = assay: Toxicity in CD1 mouse assessed as increase in weight respect to day zero at 450 mg/kg, po after 3 days; details: in vivo, 72 h

Compound	Activity (Mus musculus [1])	Activity (Mus musculus [2])	Activity (Mus musculus [3])	Activity (Mus musculus [4])	Activity (Mus musculus [5])	Activity (Mus musculus [6])	inhibition of growth at 5 µM (Trypanosoma cruzi)	Activity (Mus musculus [9])	Activity (Mus musculus [11])	Activity (Mus musculus [12])	Activity (Mus musculus [13])	Activity (Mus musculus [14])	Activity (Mus musculus [16])	Activity (Mus musculus [18])	Activity (Mus musculus [19])	Activity (Mus musculus [21])	Activity (Mus musculus [22])	Activity (Mus musculus [23])	Activity (Mus musculus [24])	Activity (Mus musculus [25])	further results
CCCCOC(=O)N/N=C/C=C/c1ccc([N+](=O)[O-])o1	Non-toxic	Non-toxic	Non-toxic	Non-toxic	Non-toxic	Non-toxic	87%	2%	26600 µL⁻¹	31800 µL⁻¹	13.5 g/dL	11.8 g/dL	22.6 IU/L	72 IU/L	Toxic	Toxic	Non-toxic	Non-toxic	Non-toxic	Non-toxic	Activity (Mus musculus [7]): 2%; Activity (Mus musculus [8]): Non-toxic; Activity (Mus musculus [10]): Non-toxic; Activity (Mus musculus [15]): 37.2%; Activity (Mus musculus [17]): 17 IU/L; Activity (Mus musculus [20]): 76.5 IU/L
CCCCCCCOC(=O)N/N=C/C=C/c1ccc([N+](=O)[O-])o1	Non-toxic	Non-toxic	Non-toxic	Non-toxic	Non-toxic	Non-toxic	90%	4%	9010 µL⁻¹	11100 µL⁻¹	13.4 g/dL	14.2 g/dL	62.7 IU/L	139 IU/L	Toxic	Toxic	Non-toxic	Non-toxic	Non-toxic	Non-toxic	Activity (Mus musculus [7]): 0%; Activity (Mus musculus [8]): Non-toxic; Activity (Mus musculus [10]): Non-toxic; Activity (Mus musculus [26]): 39.4%; Activity (Mus musculus [17]): 46.1 IU/L; Activity (Mus musculus [20]): 77.7 IU/L
CCCCCCCCOC(=O)N/N=C/c1ccc([N+](=O)[O-])o1	Non-toxic	Non-toxic	Non-toxic	Non-toxic	Non-toxic	Non-toxic		4%	6600 µL⁻¹	5300 µL⁻¹	11.9 g/dL	13.8 g/dL	30 IU/L	119 IU/L	Toxic	Toxic	Non-toxic	Non-toxic	Non-toxic	Non-toxic	Activity (Trypanosoma cruzi): 84%; Activity (Mus musculus [7]): 11%; Activity (Mus musculus [26]): 36.4%; Activity (Mus musculus [15]): 43.6%
CCCCCCNC(=O)/C=C/c1ccc([N+](=O)[O-])o1	Toxic	Toxic	Toxic	Toxic	Non-toxic	Non-toxic	82%	2%	86000 µL⁻¹	12100 µL⁻¹	11.5 g/dL	11.3 g/dL	22.7 IU/L	69.8 IU/L	Toxic	Toxic	Non-toxic	Non-toxic	Non-toxic	Non-toxic	Activity (Mus musculus [7]): 0%; Activity (Mus musculus [8]): Non-toxic; Activity (Mus musculus [10]): Non-toxic; Activity (Mus musculus [26]): 30.4%; Activity (Mus musculus [17]): 52.8 IU/L; Activity (Mus musculus [20]): 129 IU/L
CCCCCCCCOC(=O)N/N=C/C=C/c1ccc([N+](=O)[O-])o1	Non-toxic	Non-toxic	Non-toxic	Non-toxic	Non-toxic	Non-toxic	92%	1%	7750 µL⁻¹	10600 µL⁻¹	13.9 g/dL	13.4 g/dL	70.2 IU/L	84 IU/L	Toxic	Toxic	Non-toxic	Non-toxic	Toxic	Non-toxic	Activity (Mus musculus [8]): Non-toxic; Activity (Mus musculus [17]): 50.7 IU/L; Activity (Mus musculus [20]): 57 IU/L; Activity (Mus musculus [27]): 2%
